MEKK3 PB1 HTS – MEKK3-MEK5 PB1 interaction, increase or decrease | Q99759 | bead-based flow cytometry, Alexa488-MEK5 binding to MEKK3; actives lie on both sides; 0 = blocked by unlabeled MEK5, 100 = vehicle | binding response (% of control), % at 10 µM | actives 1.4% (n = 290,000);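 active = binding response more than 3 SD above or below the average of its plate-row segment, actives on both sides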;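 note: Alexa488 bead fluorescence after subtracting the streptavidin-only scavenger bead signal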
ABCB1 inh – blocks JC-1 efflux by human ABCB1 transporter; CCRF-Adr cells, flow cytometry; inhibition, % at 6.6 µM; P08183; actives 0.067% (n = 190,000); in the data active = inhibition above about 40%;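 note: 0% = vehicle and 100% = reference inhibitor; higher value means more JC-1 retained so stronger ABCB1 efflux block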
WT yeast gro inh – growth inhibition of WT yeast, mitochondrial fusion screen | mitochondrial fusion phenotypic screen, WT strain | inhibition, % at 10 µM | actives 2.1% (n = 190,000) | AID 1362; in the data active = inhibition above about 58%; tested in S. cerevisiae
ABCG2 block – human ABCG2 inhibition, ABCB1 as counter-screen | actives 0.1% (n = 190,000) | IgMXP3 cells, JC-1 efflux, flow cytometry | inhibition, % at 6.6 µM | AID 1325;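 active = inhibition above 80%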;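 note: 0% = DMSO and 100% = nicardipine control wells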
Target sequence (Q9UNQ0 whole entry, looked up): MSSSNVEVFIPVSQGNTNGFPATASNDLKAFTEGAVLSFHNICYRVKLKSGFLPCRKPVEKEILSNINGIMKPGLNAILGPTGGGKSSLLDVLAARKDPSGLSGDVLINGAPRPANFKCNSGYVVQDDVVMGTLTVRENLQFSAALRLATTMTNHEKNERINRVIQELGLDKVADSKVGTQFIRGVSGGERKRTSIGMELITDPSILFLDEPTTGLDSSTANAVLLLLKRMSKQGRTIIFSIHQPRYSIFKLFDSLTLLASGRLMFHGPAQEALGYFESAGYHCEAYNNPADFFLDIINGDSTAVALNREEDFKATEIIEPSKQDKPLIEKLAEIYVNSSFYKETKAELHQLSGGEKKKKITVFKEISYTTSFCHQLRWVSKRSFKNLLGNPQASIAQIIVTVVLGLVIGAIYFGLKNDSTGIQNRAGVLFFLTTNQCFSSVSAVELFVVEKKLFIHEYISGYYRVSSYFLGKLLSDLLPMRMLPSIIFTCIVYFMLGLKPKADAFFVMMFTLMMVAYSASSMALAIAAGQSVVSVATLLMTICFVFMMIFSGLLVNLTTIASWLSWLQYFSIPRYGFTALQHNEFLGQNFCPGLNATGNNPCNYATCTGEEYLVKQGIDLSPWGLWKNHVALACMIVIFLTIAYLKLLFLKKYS
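Measure – % inhibition of efflux relative to nicardipine and DMSO · Test system – ABCG2 IgMXP3 and barcoded ABCB1 CCRF-Adr cell mix · Control set – nicardipine as high control, DMSO as low control · Compound – one concentration, 6.6 µM final · Signal – flow cytometry of retained JC-1 fluorescence · Timing – 10 min exposure at 25 °C with rotation, no wash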
MEKK2mut PB1 HTS – signal of MEK5 binding to mutant human MEKK2 PB1 domain; bead flow cytometry, Alexa488-MEK5 binding to MEKK2 mutant; percent response, % at 10 µM; actives 0.35% (n = 290,000); in the data active = percent response above about 24%, passing the limit was not always enough
MEKK2 WT-MEK5 – raises or lowers MEK5 binding to wildtype human MEKK2 PB1 domain; actives 1.1% (n = 290,000); binding response (% of control), % at 10 µM; Q9Y2U5; bead flow cytometry, Alexa488-MEK5 binding to MEKK2 WT; actives lie on both sides; in the data active = binding response below about 67% or above about 130%
MEKK2wt confirm – raises or lowers MEK5 binding to wildtype human MEKK2, retest | shares compounds with MEKK3 PB1 HTS | bead flow cytometry, Alexa488-MEK5 binding to MEKK2 WT; actives lie on both sides | binding response (% of control), % at 10 µM | actives 2.4% (n = 5,900) | AID 1892; in the data active = binding response below about 16% or above about 210%; inactive = in between
MEKK2mut confirm – signal of MEK5 binding to mutant human MEKK2, retest; shares compounds with MEKK3 PB1 HTS; bead flow cytometry, Alexa488-MEK5 binding to MEKK2 mutant; percent response, % at 10 µM; actives 2% (n = 5,900); in the data active = percent response mostly above about 71%, no sharp cut-off; inactive = mostly below about 38%;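 note: higher means compound restores mutant binding toward wildtype level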
MEKK3-MEK5 inh – MEKK3-MEK5 PB1 inhibition, single concentration confirmation; shares compounds with MEKK3 PB1 HTS; bead flow cytometry, Alexa488-MEK5 binding to MEKK3; hits give low values; binding response (% of control), % at 10 µM; actives 1.8% (n = 5,900); AID 1894;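 active = binding response below 72% of control, or above a set upper limit, though filed actives all read lower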;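 note: 100% = DMSO only wells and 0% = binding blocked by excess unlabeled MEK5; lower values mean stronger disruption of MEK5 binding to MEKK3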
An asterisk follows results filed as active; / = no result given; [ ] = remark or other dose. A selection: hits, their analogues and other compounds. The true share with any hit is near 3.5%.

SMILES	MEKK3 PB1 HTS	ABCB1 inh	WT yeast gro inh	ABCG2 block	MEKK2mut PB1 HTS	MEKK2 WT-MEK5	MEKK2wt confirm	MEKK2mut confirm	MEKK3-MEK5 inh
CC(=O)Nc1sc(/C(C#N)=C\c2cccc(Cl)c2)nc1-c1ccc(C)cc1	107.0	24.4	-5.1	38.4	26.0	13.0*[inhibitor]	99.0	-4.0	106.0
C/C=C/c1ccc(OCC(O)CNCC(c2ccc(OC)cc2)N(C)C)c(OC)c1 (stereo not drawn)	111.0	/	/	/	19.0	146.0*	120.0	7.0	101.0
CCC(Oc1ccccc1)C(=O)Nc1nnc(S(=O)(=O)N2CCCC2)s1 (stereo not drawn)	91.0	/	/	/	-5.0	85.0	/	/	/
COC(=O)C(Cc1ccccc1)NC(=O)CCNC(=O)c1ccco1 (stereo not drawn)	92.0	/	/	/	-6.0	85.0	/	/	/
O=C(NCc1cccs1)c1cccc(S(=O)(=O)N2CCCCC2)c1	102.0	0.9	6.2	3.2	3.0	104.0	/	/	/
O=C(c1cccc(Br)c1)N1CCN(S(=O)(=O)N2CCCCCC2)CC1	101.0	/	/	/	2.0	103.0	/	/	/
Cc1nc(NC(=O)CC(C)C)sc1-c1csc(Nc2ccc(Cl)cc2Cl)n1	95.0	-0.8	0.1	-2.0	-1.0	103.0	/	/	/
COc1ccc(C(=O)N/C(=C\c2cc(OC)c(OC)cc2[N+](=O)[O-])C(=O)NCC(=O)O)cc1	104.0	0.1	-1.4	0.6	-2.0	98.0	/	/	/
O=C(COC(=O)COc1ccc(Br)cc1)Nc1cccnc1Cl	96.0	0.1	-6.2	-0.4	-4.0	96.0	/	/	/
CCOc1ccc2nc(NS(=O)(=O)Cc3ccccc3)sc2c1	97.0	-0.3	15.6	-1.7	-2.0	95.0	/	/	/
COc1ccc(-c2nc(SC(CC(=O)NCc3ccccc3)c3ccc(OC)c(OC)c3)n[nH]2)cc1 (stereo not drawn)	128.0*	-0.4	-2.2	-6.5	0.0	101.0	94.0	-9.0	94.0
COCc1cc(N2CCN(c3ccccc3F)CC2)nc(-c2ccccc2)n1	4.0*[inhibitor]	1.9	8.4	4.9	-19.0	6.0*[inhibitor]	103.0	-1.0	102.0
c1csc(Cc2nc(-c3ccc(-n4cccc4)cc3)no2)c1	103.0	/	16.6	/	-1.0	101.0	/	/	/
Nc1ccc(N)c(C(=O)O)c1	47.0*[inhibitor]	/	/	/	-58.0	25.0*[inhibitor]	57.0	-20.0	57.0*
COc1ccc(C(=O)N/N=C(\C)c2ccc3c(c2)C2C=CCC2C(c2ccccc2)N3)cc1 (stereo not drawn)	91.0	-1.0	9.4	-23.7	-3.0	91.0	/	/	/
COC(=O)c1cc(NC(=O)CSC2=NCCS2)cc(C(=O)OC)c1	101.0	0.9	-6.4	4.9	9.0	105.0	/	/	/
COCCOC(=O)c1c(C)nc(SCC(=O)Nc2ccc(OC)cc2)c(C#N)c1-c1ccco1	107.0	0.0	2.0	-1.9	1.0	103.0	/	/	/
CC(NC(=O)/C=C/c1ccco1)c1nc2ccccc2n1Cc1ccccc1F (stereo not drawn)	135.0*	1.2	1.3	4.9	1.0	107.0	76.0	-10.0	76.0
COc1ccc(NC(=O)c2sc3nc(Cc4ccccc4)cc(C(F)(F)F)c3c2N)cc1OC	159.0*	1.5	-4.5	-0.8	2.0	110.0	39.0	-25.0	35.0*
CCN(CC)CCOc1ccc(/C(=C(/Cl)c2ccccc2)c2ccccc2)cc1	108.0	1.0	97.6*	-0.9	26.0*	179.0*	189.0	62.0	107.0
COc1ccc(CCNc2ccc(S(=O)(=O)N3CCCC3)cc2[N+](=O)[O-])cc1	142.0*	2.0	15.4	43.1	-1.0	107.0	103.0	-2.0	101.0
CCCNC(=O)CSc1nc2ccccc2c(=O)n1CCC	128.0*	0.2	13.4	2.2	-1.0	112.0	101.0	3.0	104.0
COc1cccc(CC2(CO)CCN(CC3=CC[C@H]4C[C@@H]3C4(C)C)CC2)c1	108.0	-0.4	-2.9	-3.9	-13.0	105.0	/	/	/
N#CCCOC1(C#CCN2CCCC2)CCCCC1	102.0	/	/	/	6.0	109.0	/	/	/

Source: PubChem BioAssay (several laboratories)
